The values below come from ChEMBL document CHEMBL5523707, “Novel Inhibitory Site Revealed by XAP044 Mode of Action on the Metabotropic Glutamate 7 Receptor Venus Flytrap Domain” (J Med Chem, 2024).

Active and inactive are the calls of the source. The rule behind the calls is not given here.

The target of experiment [1] is Metabotropic glutamate receptor 7 (Rattus norvegicus) (UniProt P35400). In words: Antagonist activity against LSP4-202-induced rat mGlu7 activation transfected in HEK293 cells co-transfected with chimeric Gqi9 assessed as decrease in LSP4-202 potency by measuring LSP4-202 maximum efficacy at 30 to 100 uM incubated for 24 hrs by IP-one HTRF assay relative to control. Format: functional, cell-based. Conditions: filed as antagonist, dose 30-100 µM. Put shortly:
(§1)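 IP-One HTRF IP1 read-out in HEK293 transiently expressing rat mGlu7 plus chimeric Gqα9, 24 h after electroporation. LSP4-2022 concentration-response was tested with derivatives at 30 or 100 µM. Gives pEC50, pEC50/pEC50 control ratio, and max as % of LSP4-2022 maximal effect over basal. Triplicates, n independent experiments; paired t-test.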

A further experiment is filed under the species Rattus norvegicus. The experiment in a line: Ratio of pEC50 for antagonist activity against LSP4-202-induced rat mGlu7 activation transfected in HEK293 cells co-transfected with chimeric Gqi9 assessed as decrease in LSP4-202 potency to pEC50 for LSP4-202-induced rat mGlu7 activation transfected in HEK293 cells co-transfected with chimeric Gqi9. In kind it is cell-based. Put shortly: as §1

The target of experiment [2] is Metabotropic glutamate receptor 7 (Rattus norvegicus) (UniProt P35400). The experiment in a line: Antagonist activity against LSP4-202-induced rat mGlu7 activation transfected in HEK293 cells co-transfected with chimeric Gqi9 assessed as decrease in LSP4-202 potency by measuring LSP4-202 pEC50 incubated for 24 hrs by IP-one HTRF assay. In kind it is functional, cell-based. The essentials:
as §1
(In general: In TR-FRET formats the signal depends on donor and acceptor labels being close together.)

Experiment [3] has the same target. The experiment in a line: Competitive antagonist activity against rat mGlu7 receptor assessed as decrease in LSP4-202 effect at 0.3 to 30 uM by Schild plot analysis. Conditions: filed as antagonist, dose 0.3-30 µM. The essentials:
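Schild analysis used the shift of LSP4-2022 concentration-response curves in IP-One IP1 assays. Cells were HEK293 co-transfected with rat mGlu7 and Gqα9. Data are means ± sem of 3 to 11 experiments run in triplicates.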

In experiment [4] the target is Metabotropic glutamate receptor 7 (Rattus norvegicus, UniProt P35400). In words: Antagonist activity against rat mGlu7 activation transfected in HEK293 cells co-transfected with chimeric Gqi9 incubated for 24 hrs in presence of LSP4-2022 by IP-one HTRF assay. Format: functional, cell-based. Put shortly: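 Inhibition curves were run with increasing inhibitor concentrations against IP1 production by 30 µM LSP4-2022. Rat mGlu7 was co-expressed with Gqα9 in HEK293 and assayed 24 h post-transfection with IP-One HTRF. IC50/pIC50 are means ± sem of independent experiments in triplicates. pIC50 compared to reference by unpaired t-test.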
Sequence of Metabotropic glutamate receptor 7 (P35400 whole entry): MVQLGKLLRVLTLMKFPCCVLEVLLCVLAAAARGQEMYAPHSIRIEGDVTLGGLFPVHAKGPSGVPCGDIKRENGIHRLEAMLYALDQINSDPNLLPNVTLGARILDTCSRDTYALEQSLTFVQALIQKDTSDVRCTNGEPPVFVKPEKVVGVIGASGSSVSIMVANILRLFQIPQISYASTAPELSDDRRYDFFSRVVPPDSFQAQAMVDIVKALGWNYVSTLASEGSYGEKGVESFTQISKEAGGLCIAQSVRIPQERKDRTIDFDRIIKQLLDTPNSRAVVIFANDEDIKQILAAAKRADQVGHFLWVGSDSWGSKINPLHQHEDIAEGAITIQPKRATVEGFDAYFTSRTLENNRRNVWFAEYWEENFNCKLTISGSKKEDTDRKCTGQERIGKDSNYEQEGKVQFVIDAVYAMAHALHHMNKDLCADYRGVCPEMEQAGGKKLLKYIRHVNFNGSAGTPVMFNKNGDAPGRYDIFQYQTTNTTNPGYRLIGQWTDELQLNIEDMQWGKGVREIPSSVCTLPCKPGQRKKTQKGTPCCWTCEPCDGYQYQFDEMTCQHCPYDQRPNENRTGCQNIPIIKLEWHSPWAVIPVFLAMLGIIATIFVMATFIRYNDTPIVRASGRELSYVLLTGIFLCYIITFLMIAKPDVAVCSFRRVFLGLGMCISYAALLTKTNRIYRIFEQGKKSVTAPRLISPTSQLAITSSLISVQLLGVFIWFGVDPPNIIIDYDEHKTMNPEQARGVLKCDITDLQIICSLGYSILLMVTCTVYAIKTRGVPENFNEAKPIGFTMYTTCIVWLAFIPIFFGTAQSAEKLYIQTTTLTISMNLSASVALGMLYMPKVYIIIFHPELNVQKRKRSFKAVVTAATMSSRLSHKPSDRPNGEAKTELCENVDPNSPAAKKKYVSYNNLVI

Sequence of Metabotropic glutamate receptor 7 (Rattus norvegicus) (P35400 whole entry): as above

The term Emax denotes the greatest response seen or fitted, relative to the assay's reference. As to `N#Cc1ccc(OCC(=O)c2ccc(O)cc2)cc1`, in experiment [1], the Emax stood at 92.6%. In addition, the Ratio in the experiment listed under Rattus norvegicus came out at 0.89.
Consider `O=c1c2ccccc2oc2c1oc1cc(O)ccc12`, for which, in experiment [2], the inhibition result was “inactive”.
Still for that read-out and setting: with `COc1ccc2c(c1)oc1c(=O)c3ccccc3oc12` the entry was “inactive”.
Regarding `O=C(COc1ccc(Cl)cc1)c1ccc(O)cc1`, the Emax in experiment [1] was 98.5%. Besides, the Ratio in the experiment listed under Rattus norvegicus amounted to 0.83.
Take `O=c1c2ccc(F)cc2oc2c1oc1ccc(I)cc12`: the inhibition result in experiment [2] is “inactive”.
For `O=C(COc1ccc([N+](=O)[O-])cc1)c1ccc(O)cc1`, in experiment [1], the maximal effect (Emax) stood at 98.5%. In addition, the Ratio in the experiment listed under Rattus norvegicus was found to be 0.87.
On the same counts, the results for `O=C(COc1ccc(Br)cc1Br)c1ccc(O)cc1` are 96.1% and 0.97.
On the same counts, the results for `COc1ccc(C(=O)COc2ccc(I)cc2)cc1` are 93.6% and 0.97.
Consider `O=C(COc1ccc(Cl)cc1Cl)c1ccc(O)cc1`, for which the Emax in experiment [1] was determined as 92.3%. In the experiment filed under Rattus norvegicus, the Ratio was found to be 0.94.
On to `O=C(COc1ccc(C(F)(F)F)cc1)c1ccc(O)cc1`, for which, in experiment [1], the Emax stood at 101%. Also, in the experiment listed under Rattus norvegicus, the Ratio worked out at 0.91.
As for `O=c1c2ccccc2oc2c1sc1ccccc12`, the inhibition entry in experiment [2] is “inactive”.
Take `N#Cc1c(F)cc(OCC(=O)c2ccc(O)cc2)cc1F`: in experiment [1], the Emax was 94.2%. The Ratio in the experiment filed under Rattus norvegicus was determined as 1.03.
Regarding `COc1ccc2c(=O)c3oc4cc(I)ccc4c3oc2c1`, the inhibition entry in experiment [2] is “inactive”.
Take `O=C(COc1ccc(O)cc1)c1ccc(O)cc1`: the Emax in experiment [1] is 88.1%. Further, the Ratio in the experiment filed under Rattus norvegicus was 1.06.
On the same counts, the results for `NS(=O)(=O)c1ccc(OCC(=O)c2ccc(O)cc2)cc1` are 89.2% and 1.06.
On the same counts, the results for `O=C(COc1ccc(Br)cc1Cl)c1ccc(O)cc1` are 93.3% and 0.95.
On to `O=c1c2ccccc2oc2c1oc1ccc(Br)cc12`, for which the inhibition result in experiment [2] was “inactive”.
`COc1ccc(OCC(=O)c2ccc(O)cc2)cc1OC`: in experiment [1], the Emax was 96%. Further, the Ratio in the experiment listed under Rattus norvegicus is 0.99.
On the same counts, the results for `O=C(COc1cccc(O)c1)c1ccc(O)cc1` are 96.8% and 1.03.
On the same counts, the results for `O=C(O)c1ccc(OCC(=O)c2ccc(O)cc2)cc1` are 98.6% and 1.07.
Turning to `COc1ccc(OCC(=O)c2ccc(O)cc2)cc1`, in experiment [1], the Emax was 97.6%. Also, the Ratio in the experiment filed under Rattus norvegicus was 0.96.
As for `COc1ccc2c(=O)c3oc4ccc(I)cc4c3oc2c1`, in experiment [2], the inhibition entry was “inactive”.
On to `O=C(COc1ccc(Br)cc1F)c1cc(F)c(O)c(F)c1`, for which the result in experiment [3] was Active. Further, the IC50 in experiment [4] (read-out: IC50) was 1250 nM; in experiment [4] (read-out: pIC50 (converted)) it was 1150 nM. In addition, the Ratio in the experiment filed under Rattus norvegicus is less than 0.6.
For the compound `COc1ccc(C(=O)COc2ccc(I)cc2)cc1OC`, the Emax in experiment [1] was determined as 80.4%. In the experiment filed under Rattus norvegicus, the Ratio was found to be 1.05.
Turning to `O=Cc1ccc(OCC(=O)c2ccc(O)cc2)cc1F`, in experiment [1], the Emax worked out at 106%. In addition, the Ratio in the experiment listed under Rattus norvegicus was 1.
In the case of `O=c1c2ccc(O)cc2oc2c1oc1ccc(I)cc12`, in experiment [2], the inhibition entry is “inactive”.
On to `O=C(COc1ccc(F)cc1F)c1ccc(O)cc1`, for which the Emax in experiment [1] came out at 100%. In the experiment filed under Rattus norvegicus, the Ratio worked out at 1.04.
On the same counts, the results for `O=C(COc1ccc([N+](=O)[O-])c([N+](=O)[O-])c1)c1ccc(O)cc1` are 101% and 1.
On the same counts, the results for `COc1ccc(C(=O)COc2ccc([N+](=O)[O-])cc2)cc1` are 85.2% and 0.95.
On the same counts, the results for `O=C(COc1c(F)cc(Br)cc1F)c1ccc(O)cc1` are 94.6% and 0.85.
On to `O=C(COc1ccc(Br)cc1)c1ccc(O)cc1`, for which, in experiment [1], the maximum response (Emax) was determined as 99.2%. For the same compound, the Ratio in the experiment listed under Rattus norvegicus was determined as 0.81.
On the same counts, the results for `O=C(COc1cccc(I)c1)c1ccc(O)cc1` are 102% and 1.02.
On the same counts, the results for `Cc1cc(OCC(=O)c2ccc(O)cc2)ccc1I` are 97.5% and 0.96.
Turning to `Cc1ccc(OCC(=O)c2ccc(O)cc2)cc1`, the Emax in experiment [1] worked out at 95.4%. Further, the Ratio in the experiment filed under Rattus norvegicus is 0.96.
As to `O=C(COc1ccc(I)cc1)c1ccc(O)cc1`, the Emax in experiment [1] was determined as 98.3%. The Ratio in the experiment filed under Rattus norvegicus came out at 0.83.
Regarding `Cc1cc(I)ccc1OCC(=O)c1ccc(O)cc1`, in experiment [1], the Emax turned out to be 98.3%. Moreover, the Ratio in the experiment filed under Rattus norvegicus was 0.97.
For the compound `O=C(COc1ccc(Br)cc1F)c1ccc(O)cc1`, the Emax in experiment [1] worked out at 87.3%. Further, the IC50 in experiment [4] (read-out: IC50) was 2600 nM; in experiment [4] (read-out: pIC50 (converted)) it was 2240 nM. Further, the Ratio in the experiment listed under Rattus norvegicus was found to be 0.76.
As to `COc1ccc(C(=O)COc2ccc(C(F)(F)F)cc2)cc1`, in experiment [1], the Emax worked out at 96.6%. In the experiment filed under Rattus norvegicus, the Ratio was found to be 0.97.
On the same counts, the results for `O=C(COc1c(Cl)cc(Br)cc1Cl)c1ccc(O)cc1` are 101% and 1.01.
With `O=c1c2ccccc2oc2c1oc1ccc(Cl)cc12`, the inhibition result in experiment [2] was “inactive”.
`COc1ccc(C(=O)COc2ccc(C#N)cc2)cc1`: in experiment [1], the Emax was determined as 89.4%. The Ratio in the experiment filed under Rattus norvegicus was 0.95.
In the case of `COc1ccc(C(=O)COc2ccc(I)c(C)c2)cc1`, in experiment [1], the Emax stood at 95.9%. The Ratio in the experiment filed under Rattus norvegicus came to 0.97.
Regarding `O=c1c2ccc(O)cc2oc2c1oc1cc(I)ccc12`, the inhibition entry in experiment [2] is “inactive”.
